Results: ChEMBL document CHEMBL1140196, “Synthesis and biological activities of some new fluorinated coumarins and 1-aza coumarins” (Eur J Med Chem, 2008)

Experiments:
Mus musculus = test: Analgesic activity in albino mouse assessed as inhibition of acetic acid-induced writhing at 10 mg/kg, po; format: functional
Procedure, shortened: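 Acetic acid writhing test: 0.6% acetic acid at 0.1 ml/10 g given intraperitoneally to albino mice of both sexes (18–22 g). Compounds given orally at 10 mg/kg as a suspension in 5% carboxymethyl cellulose. Indomethacin 10 mg/kg was the reference under the same conditions.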

Rattus norvegicus [1] = test: Antiinflammatory activity in Wistar rat assessed as inhibition of formalin-induced paw oedema volume at 100 mg/kg, po administered 30 mins before formalin challenge after 1 hr relative to control; format: functional
Procedure, shortened: (§1)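 Oral dosing at 100 mg/kg as a 2% CMC suspension, 30 min before injecting 3.5% formalin into the paw. Groups of six Wistar rats of either sex. Paw volume read by mercury-displacement plethysmograph at 0 h (right after formalin) and at 1, 2, 3, 4 and 5 h. Percent inhibition versus plain 2% CMC controls; SEM reported.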

[2] = Acute toxicity in ip dosed albino mouse after 24 hrs; format: organism-based; conditions: in vivo
Procedure, shortened: (§2)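 Groups of six albino mice (20–25 g), fasted overnight, dosed once orally or intraperitoneally at 100 to 1000 mg kg^-1 body weight. Observed for 24 h for mortality and signs of acute toxicity (altered motor activity, tremors, convulsion, sedation, lacrimation). LD50 cut-off set at the highest dose tested, 1000 mg kg^-1.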

Rattus norvegicus [3] = test: Antiinflammatory activity in Wistar rat assessed as inhibition of formalin-induced paw oedema volume at 100 mg/kg, po administered 30 mins before formalin challenge after 2 hrs relative to control; format: functional; procedure, shortened: as §1
Rattus norvegicus [4] = test: Antiinflammatory activity in Wistar rat assessed as inhibition of formalin-induced paw oedema volume at 100 mg/kg, po administered 30 mins before formalin challenge after 3 hrs relative to control; format: functional; procedure, shortened: as §1
[5] = Acute toxicity in po dosed albino mouse after 24 hrs; format: organism-based; conditions: in vivo; procedure, shortened: as §2
Rattus norvegicus [6] = test: Antiinflammatory activity in Wistar rat assessed as inhibition of formalin-induced paw oedema volume at 100 mg/kg, po administered 30 mins before formalin challenge after 5 hrs relative to control; format: functional; procedure, shortened: as §1
Rattus norvegicus [7] = test: Gastrointestinal toxicity in Wistar rat assessed as ulcerogenic effect at 400 mg/kg, po administered twice at 2 hrs interval after 4 hrs; format: organism-based; design: dose 400 mg/kg, route oral; conditions: in vivo
Procedure, shortened: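 Male Wistar rats fasted 36 h, then given 400 mg/kg orally twice, 2 h apart. Animals killed 4 h later and the stomach examined for lesions; ulcer index recorded.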

Rattus norvegicus [8] = test: Antiinflammatory activity in Wistar rat assessed as inhibition of formalin-induced paw oedema volume at 100 mg/kg, po administered 30 mins before formalin challenge after 4 hrs relative to control; format: functional; procedure, shortened: as §1
Escherichia coli [9] = test: Antibacterial activity against Escherichia coli at 50 ug/mL after 48 hrs by cup-plate method; format: functional
Aspergillus niger [10] = test: Antifungal activity against Aspergillus niger at 25 ug/mL after 48 hrs by cup-plate method; format: functional; conditions: for zone of inhibition at 25 µg/mL: read-out: IZ
Escherichia coli [11] = test: Antibacterial activity against Escherichia coli at 100 ug/mL after 48 hrs by cup-plate method; format: functional
Aspergillus niger [12] = test: Antifungal activity against Aspergillus niger at 100 ug/mL after 48 hrs by cup-plate method; format: functional
Aspergillus niger [13] = test: Antifungal activity against Aspergillus niger at 50 ug/mL after 48 hrs by cup-plate method; format: functional
Escherichia coli [14] = test: Antibacterial activity against Escherichia coli at 25 ug/mL after 48 hrs by cup-plate method; format: functional; conditions: for zone of inhibition at 25 µg/mL: read-out: IZ
Bacillus [15] = test: Antibacterial activity against […] at 100 ug/mL after 48 hrs by cup-plate method; format: functional
Macrophomina phaseolina [16] = test: Antifungal activity against Rhizoctonia bataticola at 50 ug/mL after 48 hrs by cup-plate method; format: functional
Macrophomina phaseolina [17] = test: Antifungal activity against Rhizoctonia bataticola at 25 ug/mL after 48 hrs by cup-plate method; format: functional
Bacillus [18] = test: Antibacterial activity against […] at 25 ug/mL after 48 hrs by cup-plate method; format: functional; conditions: for zone of inhibition at 25 µg/mL: read-out: IZ
Bacillus [19] = test: Antibacterial activity against […] at 50 ug/mL after 48 hrs by cup-plate method; format: functional
Macrophomina phaseolina [20] = test: Antifungal activity against Rhizoctonia bataticola at 100 ug/mL after 48 hrs by cup-plate method; format: functional
Rattus norvegicus [21] = test: Antiinflammatory activity in Wistar rat assessed as inhibition of formalin-induced paw oedema volume at 10 mg/kg, po administered 30 mins before formalin challenge after 5 hrs relative to control; format: functional
Procedure, shortened: (§3)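 Reference arm of the formalin paw-oedema test: oral dose of 10 mg/kg, 30 min before 3.5% formalin, in groups of six Wistar rats of either sex. Paw volume read by mercury-displacement plethysmograph at 0 to 5 h. Percent inhibition versus 2% CMC vehicle controls.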

Rattus norvegicus [22] = test: Antiinflammatory activity in Wistar rat assessed as inhibition of formalin-induced paw oedema volume at 10 mg/kg, po administered 30 mins before formalin challenge after 2 hrs relative to control; format: functional; procedure, shortened: as §3
Rattus norvegicus [23] = test: Antiinflammatory activity in Wistar rat assessed as inhibition of formalin-induced paw oedema volume at 10 mg/kg, po administered 30 mins before formalin challenge after 3 hrs relative to control; format: functional; procedure, shortened: as §3
Rattus norvegicus [24] = test: Antiinflammatory activity in Wistar rat assessed as inhibition of formalin-induced paw oedema volume at 10 mg/kg, po administered 30 mins before formalin challenge after 4 hrs relative to control; format: functional; procedure, shortened: as §3
Rattus norvegicus [25] = test: Antiinflammatory activity in Wistar rat assessed as inhibition of formalin-induced paw oedema volume at 10 mg/kg, po administered 30 mins before formalin challenge after 1 hr relative to control; format: functional; procedure, shortened: as §3
Rattus norvegicus [26] = test: Gastrointestinal toxicity in Wistar rat assessed as ulcerogenic effect at 10 mg/kg, po administered twice at 2 hrs interval after 4 hrs; format: organism-based; design: dose 10 mg/kg, route oral; conditions: in vivo
Procedure, shortened: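 Male Wistar rats fasted 36 h, then given indomethacin suspended in 1% CMC orally at 2 × 10 mg/kg, 2 h apart. Animals killed after 4 h and the stomach examined for lesions; ulcer index recorded.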

Row | SMILES | inhibition in vivo at 10 mg/kg (Mus musculus) | inhibition in vivo at 100 mg/kg (Rattus norvegicus [1]) | LD50 at 24 h [2] | inhibition in vivo at 100 mg/kg (Rattus norvegicus [3]) | inhibition in vivo at 100 mg/kg (Rattus norvegicus [4]) | LD50 at 24 h [5] | inhibition in vivo at 100 mg/kg (Rattus norvegicus [6]) | UI (Rattus norvegicus [7]) | inhibition in vivo at 100 mg/kg (Rattus norvegicus [8]) | inhibition at 50 µg/mL (Escherichia coli [9]) | inhibition at 25 µg/mL (Aspergillus niger [10]) | inhibition at 100 µg/mL (Escherichia coli [11]) | inhibition at 100 µg/mL (Aspergillus niger [12]) | inhibition at 50 µg/mL (Aspergillus niger [13]) | inhibition at 25 µg/mL (Escherichia coli [14]) | zone of inhibition at 25 µg/mL (Escherichia coli [14]) | inhibition at 100 µg/mL (Bacillus [15]) | inhibition at 50 µg/mL (Macrophomina phaseolina [16]) | inhibition at 25 µg/mL (Macrophomina phaseolina [17]) | inhibition at 25 µg/mL (Bacillus [18]) | other results
1 | O=c1cc(CNc2ccc(F)cc2)c2ccc3ccccc3c2o1 | 76.4% | 81% | > 700 mg/kg | 54% | 53% | > 1000 mg/kg | 81% | 64.93 | 71% |  |  |  |  |  |  |  |  |  |  |  | 
2 | O=c1cc(COc2ccc(F)cc2)c2cc(Cl)ccc2[nH]1 | 26.9% | 39% | > 800 mg/kg | 28% | 57% | > 1000 mg/kg | 80% | 71.42 | 71% | 62% | 29% | 81% | 75% | 44% | 45% | 88 mm | 80% | 68% | 50% | 28% | zone of inhibition at 25 µg/mL (Aspergillus niger [10]): 62 mm; zone of inhibition at 25 µg/mL (Bacillus [18]): 60 mm; inhibition at 50 µg/mL (Bacillus [19]): 51%; inhibition at 100 µg/mL (Macrophomina phaseolina [20]): 84%
3 | COc1ccc2c(c1)c(CC(=O)O)c(C)n2C(=O)c1ccc(Cl)cc1 [INDOMETHACIN] | 46.2% |  | 15 mg/kg |  |  | 25 mg/kg |  |  |  |  |  |  |  |  |  |  |  |  |  |  | inhibition in vivo at 10 mg/kg (Rattus norvegicus [21]): 85%; inhibition in vivo at 10 mg/kg (Rattus norvegicus [22]): 43%; inhibition in vivo at 10 mg/kg (Rattus norvegicus [23]): 75%; inhibition in vivo at 10 mg/kg (Rattus norvegicus [24]): 76%; inhibition in vivo at 10 mg/kg (Rattus norvegicus [25]): 35%; UI (Rattus norvegicus [26]): 185.14
4 | O=c1cc(COc2ccc(F)cc2)c2cc(Cl)ccc2o1 | 56.2% | 39% | > 700 mg/kg | 38% | 58% | > 1000 mg/kg | 80% | 66.66 | 71% | 60% | 61% | 94% | 89% | 71% | 51% | 92 mm | 97% | 74% | 65% | 64% | inhibition at 50 µg/mL (Bacillus [19]): 71%; inhibition at 100 µg/mL (Macrophomina phaseolina [20]): 89%
5 | Cc1ccc2c(CNc3ccc(F)cc3)cc(=O)oc2c1 | 3.96% | 62% | > 800 mg/kg | 37% | 54% | > 1000 mg/kg | 83% | 64.93 | 67% | 46% | 14% | 73% | 67% | 33% | 27% | 58 mm | 74% | 49% | 26% | 28% | zone of inhibition at 25 µg/mL (Aspergillus niger [10]): 40 mm; zone of inhibition at 25 µg/mL (Bacillus [18]): 60 mm; inhibition at 50 µg/mL (Bacillus [19]): 55%; inhibition at 100 µg/mL (Macrophomina phaseolina [20]): 70%
6 | O=c1cc(CNc2ccc(F)cc2)c2ccc(Cl)cc2[nH]1 | 28.6% | 4% | > 700 mg/kg | 4% | 42% | > 1000 mg/kg | 77% | 61.42 | 57% | 54% | 41% | 73% | 80% | 52% | 32% | 68 mm | 78% | 62% | 48% | 27% | zone of inhibition at 25 µg/mL (Aspergillus niger [10]): 78 mm; zone of inhibition at 25 µg/mL (Bacillus [18]): 58 mm; inhibition at 50 µg/mL (Bacillus [19]): 44%; inhibition at 100 µg/mL (Macrophomina phaseolina [20]): 79%
